Results published in ChEMBL document CHEMBL1123192 (J Med Chem, 1986).

Tests used:
[1] = tested on: Rattus norvegicus; test: Maximal change in mean arterial blood pressure (MABP) measured as % change from pretreatment value at dose of 50 mg/kg in SHR; type: functional
Method in brief: (§1)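 Spontaneously hypertensive rats; test agent dissolved or dispersed in 0.5% methylcellulose and given by gastric gavage at 5 mL/kg after a 1-h equilibration. Doses ranged from 1 to 100 mg/kg, with 4–8 animals per dose. MABP and HR were monitored for 4 h. Pretreatment values and maximal % change were recorded, and maximal changes were compared with vehicle by Dunnett's t test.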

[2] = tested on: Rattus norvegicus; test: Maximal change in mean arterial blood pressure (MABP) measured as pretreatment value at dose of 50 mg/kg in SHR; type: functional; method in brief: as §1
[3] = tested on: Rattus norvegicus; test: Maximal change in heart rate (HR) measured as pretreatment value at dose of 50 mg/kg in SHR; type: functional; method in brief: as §1
[4] = species: Cavia porcellus; test: Beta-2-adrenoceptor ISA (intrinsic sympathomimetic activity)was measured as relaxant effect against a PGF2-alpha contracted guinea pig trachea at 1x10E-5 M; type: functional
[5] = tested on: Rattus norvegicus; test: Maximal change in heart rate (HR) measured as % change from pretreatment value at dose of 50 mg/kg in SHR; type: functional; method in brief: as §1
[6] = molecular target: Beta-1 adrenergic receptor (Cavia porcellus, UniProt B0FL73); test: The compound was evaluated for the antagonistic activity against beta-1 adrenergic receptor.; type: functional; settings: read-out: pA2 (converted)
Method in brief: (§2)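 Isolated tissue suited to each receptor test, held in 10-mL organ baths of Krebs-Henseleit solution at 37 °C and gassed with 95% O2/5% CO2. Antagonism was judged by how several concentrations of test agent altered a cumulative concentration-response curve to a receptor-specific agonist.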

[7] = molecular target: T1, Adrenergic receptor alpha-1 (Homo sapiens, UniProt P35348+P25100+P35368); test: The compound was evaluated for the antagonistic activity against alpha-1 adrenergic receptor.; type: functional, Oryctolagus cuniculus; method in brief: as §2
T1 sequence (P35348 whole entry): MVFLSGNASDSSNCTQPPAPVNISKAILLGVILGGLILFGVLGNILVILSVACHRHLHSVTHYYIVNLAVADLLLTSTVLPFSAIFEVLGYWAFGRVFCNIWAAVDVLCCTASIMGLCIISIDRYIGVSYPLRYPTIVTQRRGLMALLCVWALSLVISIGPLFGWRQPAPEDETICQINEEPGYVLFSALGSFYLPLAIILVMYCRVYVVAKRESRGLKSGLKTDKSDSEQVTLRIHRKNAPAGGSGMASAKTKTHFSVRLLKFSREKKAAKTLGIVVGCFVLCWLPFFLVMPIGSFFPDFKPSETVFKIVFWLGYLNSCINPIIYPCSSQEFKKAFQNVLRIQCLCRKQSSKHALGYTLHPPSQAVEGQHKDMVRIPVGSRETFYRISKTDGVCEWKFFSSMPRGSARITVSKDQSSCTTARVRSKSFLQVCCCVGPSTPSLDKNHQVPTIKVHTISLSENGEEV
T1 sequence (P25100 whole entry): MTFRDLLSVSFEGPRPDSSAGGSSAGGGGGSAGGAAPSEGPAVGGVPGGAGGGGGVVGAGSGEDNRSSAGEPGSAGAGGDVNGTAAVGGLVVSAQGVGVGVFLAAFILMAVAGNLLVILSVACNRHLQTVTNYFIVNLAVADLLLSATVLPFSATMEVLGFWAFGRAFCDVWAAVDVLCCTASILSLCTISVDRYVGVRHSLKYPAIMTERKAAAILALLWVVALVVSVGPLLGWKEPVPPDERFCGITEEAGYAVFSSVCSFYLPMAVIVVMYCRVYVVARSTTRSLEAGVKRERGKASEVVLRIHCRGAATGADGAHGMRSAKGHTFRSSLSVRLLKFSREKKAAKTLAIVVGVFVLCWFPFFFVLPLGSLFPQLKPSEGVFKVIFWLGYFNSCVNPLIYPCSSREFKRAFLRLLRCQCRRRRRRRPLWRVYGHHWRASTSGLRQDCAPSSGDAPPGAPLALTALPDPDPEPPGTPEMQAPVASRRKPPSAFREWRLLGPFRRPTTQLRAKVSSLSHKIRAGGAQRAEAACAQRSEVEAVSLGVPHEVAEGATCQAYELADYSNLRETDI
T1 sequence (P35368 whole entry): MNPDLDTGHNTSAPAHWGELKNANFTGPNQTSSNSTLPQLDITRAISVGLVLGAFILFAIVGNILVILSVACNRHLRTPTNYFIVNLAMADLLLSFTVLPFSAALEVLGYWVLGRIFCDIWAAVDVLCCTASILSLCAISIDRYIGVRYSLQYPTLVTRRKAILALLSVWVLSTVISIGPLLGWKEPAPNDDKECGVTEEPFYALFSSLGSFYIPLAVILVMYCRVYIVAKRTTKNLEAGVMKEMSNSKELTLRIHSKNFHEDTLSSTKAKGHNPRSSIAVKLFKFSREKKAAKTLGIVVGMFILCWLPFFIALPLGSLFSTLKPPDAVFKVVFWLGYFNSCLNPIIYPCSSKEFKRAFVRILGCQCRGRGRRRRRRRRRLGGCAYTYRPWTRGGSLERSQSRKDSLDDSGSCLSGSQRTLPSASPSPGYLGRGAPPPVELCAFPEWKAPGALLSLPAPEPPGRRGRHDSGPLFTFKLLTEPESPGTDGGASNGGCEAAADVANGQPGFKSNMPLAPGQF

[8] = molecular target: Beta-2 adrenergic receptor (Cavia porcellus, UniProt Q8K4Z4); test: The compound was evaluated for the antagonistic activity against beta-2 adrenergic receptor.; type: functional; settings: read-out: pA2 (converted); method in brief: as §2
[9] = molecular target: Beta-1 adrenergic receptor (Cavia porcellus) (UniProt B0FL73); test: Beta-1-adrenoceptor ISA (intrinsic sympathomimetic activity)using the guinea pig right atria was measured as % increase of positive chronotropic effect (basal spontaneous beating rate) at 1x10E-6 M; type: functional
[10] = molecular target: T2, Adrenergic receptor alpha-2 (Rattus norvegicus, UniProt P22086+P19328+P22909); test: The compound was evaluated for the antagonistic activity against alpha-2 adrenergic receptor.; type: functional
T2 sequence (P22086 whole entry): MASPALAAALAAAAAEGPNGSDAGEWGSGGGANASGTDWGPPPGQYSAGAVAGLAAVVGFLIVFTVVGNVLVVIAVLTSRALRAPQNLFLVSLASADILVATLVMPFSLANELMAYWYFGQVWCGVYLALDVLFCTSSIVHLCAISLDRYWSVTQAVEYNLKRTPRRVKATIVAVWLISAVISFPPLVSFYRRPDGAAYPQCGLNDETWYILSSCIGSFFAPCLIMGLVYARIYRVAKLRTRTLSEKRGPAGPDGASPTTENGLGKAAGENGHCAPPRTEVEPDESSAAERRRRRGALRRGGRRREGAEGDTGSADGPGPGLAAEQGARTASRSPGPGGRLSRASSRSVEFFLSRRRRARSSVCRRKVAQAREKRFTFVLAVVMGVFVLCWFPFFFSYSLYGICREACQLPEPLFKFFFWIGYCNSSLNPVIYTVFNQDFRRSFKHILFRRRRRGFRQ
T2 sequence (P19328 whole entry): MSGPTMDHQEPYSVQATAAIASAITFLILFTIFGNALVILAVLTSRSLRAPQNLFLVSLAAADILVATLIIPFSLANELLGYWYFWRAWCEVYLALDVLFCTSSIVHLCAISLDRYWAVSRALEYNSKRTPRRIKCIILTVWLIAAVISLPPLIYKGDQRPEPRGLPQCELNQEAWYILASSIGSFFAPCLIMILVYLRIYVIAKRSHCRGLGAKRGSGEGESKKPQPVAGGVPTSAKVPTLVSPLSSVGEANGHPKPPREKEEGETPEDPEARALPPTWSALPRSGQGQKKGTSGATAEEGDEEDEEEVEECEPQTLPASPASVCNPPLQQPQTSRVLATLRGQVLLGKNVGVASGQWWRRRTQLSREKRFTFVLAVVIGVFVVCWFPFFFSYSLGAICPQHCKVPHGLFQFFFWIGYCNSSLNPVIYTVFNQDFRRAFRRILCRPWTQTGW
T2 sequence (P22909 whole entry): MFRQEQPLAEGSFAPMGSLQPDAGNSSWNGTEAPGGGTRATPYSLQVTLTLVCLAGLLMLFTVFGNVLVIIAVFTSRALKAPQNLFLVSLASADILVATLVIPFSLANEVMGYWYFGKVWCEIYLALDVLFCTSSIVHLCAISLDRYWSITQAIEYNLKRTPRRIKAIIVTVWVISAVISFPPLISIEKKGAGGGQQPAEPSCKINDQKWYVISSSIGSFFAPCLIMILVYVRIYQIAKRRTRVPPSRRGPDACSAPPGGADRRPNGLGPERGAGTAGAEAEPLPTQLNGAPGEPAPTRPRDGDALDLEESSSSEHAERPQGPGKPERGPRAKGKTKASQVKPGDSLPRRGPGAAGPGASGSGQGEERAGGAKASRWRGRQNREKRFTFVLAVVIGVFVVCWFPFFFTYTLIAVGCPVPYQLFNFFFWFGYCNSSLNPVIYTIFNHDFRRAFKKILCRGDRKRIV

Sequence of Beta-2 adrenergic receptor (Q8K4Z4 whole entry): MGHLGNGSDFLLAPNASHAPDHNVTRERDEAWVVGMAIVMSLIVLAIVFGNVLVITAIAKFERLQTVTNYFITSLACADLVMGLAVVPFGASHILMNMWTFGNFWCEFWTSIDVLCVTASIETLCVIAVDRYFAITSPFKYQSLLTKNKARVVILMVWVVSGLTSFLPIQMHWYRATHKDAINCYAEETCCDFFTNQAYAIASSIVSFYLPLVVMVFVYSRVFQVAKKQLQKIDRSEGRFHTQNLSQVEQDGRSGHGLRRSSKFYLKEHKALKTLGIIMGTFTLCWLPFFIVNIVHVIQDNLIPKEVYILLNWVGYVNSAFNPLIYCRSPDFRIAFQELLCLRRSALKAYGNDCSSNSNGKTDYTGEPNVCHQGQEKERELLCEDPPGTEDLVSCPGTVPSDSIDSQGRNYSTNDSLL
Sequence of Beta-1 adrenergic receptor (B0FL73 whole entry): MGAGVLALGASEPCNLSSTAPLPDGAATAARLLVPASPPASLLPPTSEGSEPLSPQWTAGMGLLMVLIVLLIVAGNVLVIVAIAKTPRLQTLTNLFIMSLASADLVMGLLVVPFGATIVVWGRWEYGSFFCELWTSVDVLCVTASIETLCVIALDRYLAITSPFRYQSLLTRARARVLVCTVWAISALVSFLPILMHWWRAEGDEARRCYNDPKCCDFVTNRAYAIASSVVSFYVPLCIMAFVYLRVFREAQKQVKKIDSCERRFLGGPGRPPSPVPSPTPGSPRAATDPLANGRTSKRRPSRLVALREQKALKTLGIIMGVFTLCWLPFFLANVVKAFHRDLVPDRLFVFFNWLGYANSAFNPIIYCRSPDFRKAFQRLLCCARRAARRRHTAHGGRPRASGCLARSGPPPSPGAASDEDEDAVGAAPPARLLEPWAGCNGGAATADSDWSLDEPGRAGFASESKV
Sequence of Beta-1 adrenergic receptor (Cavia porcellus) (B0FL73 1-467): as the sequence (B0FL73 whole entry) above

Kb [6]: > 1 µM
pA2 [7]: 6.2
Kb [8]: > 10 µM
Change [9]: 2.7%
pA2 [10]: < 5
SMILES: CC(CCc1ccccc1)NCC(O)c1cc(C(N)=O)c2c(ccn2C)c1 (stereo not given)
Change [1]: -13%
MABP [2]: 166 mmHg
HR [3]: 411 beats min-1
Change [4]: 34.6%
Change [5]: -15%
